Laboratory results as given in ChEMBL document CHEMBL5058577, “EUbOPEN Chemogenomics Library 2 (Multiplex)” (2022).

Tested on: U2OS
Assay: Multiplex assay against U2OS
Assay type: toxicity, cell-based
Conditions: human
Procedure, shortened: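 Cells were classed with CellPathfinder machine-learning gating, first as Hoechst high-intensity objects or normal cells, then (normal cells) as healthy, pyknosed or fragmented nuclei, and finally (pyknosed cells) as mitotic or apoptotic. Staining of live cells at seeding used Hoechst33342, BioTracker Green Microtubule Cytoskeleton Dye, MitoTracker Red and Annexin V Alexa Fluor 680, with imaging on a CQ1 microscope at 37°C and 5% CO2 after compound addition. Tubulin, mitochondrial-mass and membrane-permeability phenotypes are per cents of healthy-nucleus cells.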

[1] = 12 h, 1 µM, compound concentration 1 uM, replicate 1
[2] = 12 h, 1 µM, compound concentration 1 uM, replicate 2
[3] = 12 h, 10 µM, compound concentration 10 uM, replicate 1
[4] = 12 h, 10 µM, compound concentration 10 uM, replicate 2
[5] = 24 h, 1 µM, compound concentration 1 uM, replicate 1
[6] = 24 h, 1 µM, compound concentration 1 uM, replicate 2
[7] = 24 h, 10 µM, compound concentration 10 uM, replicate 1
[8] = 24 h, 10 µM, compound concentration 10 uM, replicate 2
[9] = 48 h, 1 µM, compound concentration 1 uM, replicate 1
[10] = 48 h, 1 µM, compound concentration 1 uM, replicate 2
[11] = 48 h, 10 µM, compound concentration 10 uM, replicate 1
[12] = 48 h, 10 µM, compound concentration 10 uM, replicate 2

## Cc1onc(-c2ccccc2Cl)c1C(=O)N(C)c1ccc(Cl)cc1
[1]
  Population Apoptotic (%): 82%
  Population Fragmented Nuclei (%): 26%
  Population Healthy Nuclei (%): 67%
  Population Hoechst High Intensity Objects (%): 0%
  Population Membrane Permeable-Phenotype (%): 3%
  Population Mitochondria Different-Phenotype (%): 2%
  Population Mitotic Cells (%): 17%
  Population Normal (%): 99%
  Population Pyknosed Nuclei (%): 6%
  Population Tubulin-Different-Phenotype (%): 1%
  Total Cell Count: 277
[2]
  Population Apoptotic (%): 78%
  Population Fragmented Nuclei (%): 10%
  Population Healthy Nuclei (%): 79%
  Population Hoechst High Intensity Objects (%): 1%
  Population Membrane Permeable-Phenotype (%): 4%
  Population Mitochondria Different-Phenotype (%): 1%
  Population Mitotic Cells (%): 21%
  Population Normal (%): 98%
  Population Pyknosed Nuclei (%): 10%
  Population Tubulin-Different-Phenotype (%): 3%
  Total Cell Count: 136
[3]
  Population Apoptotic (%): 79%
  Population Fragmented Nuclei (%): 28%
  Population Healthy Nuclei (%): 58%
  Population Hoechst High Intensity Objects (%): 4%
  Population Membrane Permeable-Phenotype (%): 12%
  Population Mitochondria Different-Phenotype (%): 5%
  Population Mitotic Cells (%): 20%
  Population Normal (%): 95%
  Population Pyknosed Nuclei (%): 12%
  Population Tubulin-Different-Phenotype (%): 5%
  Total Cell Count: 244
[4]
  Population Apoptotic (%): 77%
  Population Fragmented Nuclei (%): 24%
  Population Healthy Nuclei (%): 56%
  Population Hoechst High Intensity Objects (%): 0%
  Population Membrane Permeable-Phenotype (%): 7%
  Population Mitochondria Different-Phenotype (%): 6%
  Population Mitotic Cells (%): 22%
  Population Normal (%): 99%
  Population Pyknosed Nuclei (%): 19%
  Population Tubulin-Different-Phenotype (%): 4%
  Total Cell Count: 113
[5]
  Population Apoptotic (%): 100%
  Population Fragmented Nuclei (%): 23%
  Population Healthy Nuclei (%): 70%
  Population Hoechst High Intensity Objects (%): 0%
  Population Membrane Permeable-Phenotype (%): 2%
  Population Mitochondria Different-Phenotype (%): 2%
  Population Mitotic Cells (%): 0%
  Population Normal (%): 99%
  Population Pyknosed Nuclei (%): 5%
  Population Tubulin-Different-Phenotype (%): 0%
  Total Cell Count: 328
[6]
  Population Apoptotic (%): 83%
  Population Fragmented Nuclei (%): 11%
  Population Healthy Nuclei (%): 81%
  Population Hoechst High Intensity Objects (%): 1%
  Population Membrane Permeable-Phenotype (%): 4%
  Population Mitochondria Different-Phenotype (%): 5%
  Population Mitotic Cells (%): 16%
  Population Normal (%): 98%
  Population Pyknosed Nuclei (%): 7%
  Population Tubulin-Different-Phenotype (%): 2%
  Total Cell Count: 168
[7]
  Population Apoptotic (%): 72%
  Population Fragmented Nuclei (%): 26%
  Population Healthy Nuclei (%): 62%
  Population Hoechst High Intensity Objects (%): 3%
  Population Membrane Permeable-Phenotype (%): 11%
  Population Mitochondria Different-Phenotype (%): 6%
  Population Mitotic Cells (%): 27%
  Population Normal (%): 96%
  Population Pyknosed Nuclei (%): 11%
  Population Tubulin-Different-Phenotype (%): 4%
  Total Cell Count: 299
[8]
  Population Apoptotic (%): 64%
  Population Fragmented Nuclei (%): 20%
  Population Healthy Nuclei (%): 66%
  Population Membrane Permeable-Phenotype (%): 8%
  Population Mitochondria Different-Phenotype (%): 7%
  Population Mitotic Cells (%): 35%
  Population Pyknosed Nuclei (%): 13%
  Population Tubulin-Different-Phenotype (%): 7%
  Total Cell Count: 129
[9]
  Population Apoptotic (%): 87%
  Population Fragmented Nuclei (%): 16%
  Population Healthy Nuclei (%): 75%
  Population Hoechst High Intensity Objects (%): 2%
  Population Membrane Permeable-Phenotype (%): 4%
  Population Mitochondria Different-Phenotype (%): 3%
  Population Mitotic Cells (%): 12%
  Population Normal (%): 97%
  Population Pyknosed Nuclei (%): 7%
  Population Tubulin-Different-Phenotype (%): 2%
  Total Cell Count: 450
[10]
  Population Apoptotic (%): 89%
  Population Fragmented Nuclei (%): 12%
  Population Hoechst High Intensity Objects (%): 1%
  Population Membrane Permeable-Phenotype (%): 1%
  Population Mitochondria Different-Phenotype (%): 2%
  Population Mitotic Cells (%): 10%
  Population Normal (%): 98%
  Population Pyknosed Nuclei (%): 11%
  Population Tubulin-Different-Phenotype (%): 1%
  Total Cell Count: 252
[11]
  Population Apoptotic (%): 69%
  Population Fragmented Nuclei (%): 22%
  Population Healthy Nuclei (%): 67%
  Population Hoechst High Intensity Objects (%): 3%
  Population Membrane Permeable-Phenotype (%): 10%
  Population Mitochondria Different-Phenotype (%): 5%
  Population Mitotic Cells (%): 30%
  Population Normal (%): 96%
  Population Pyknosed Nuclei (%): 9%
  Population Tubulin-Different-Phenotype (%): 4%
  Total Cell Count: 413
[12]
  Population Apoptotic (%): 90%
  Population Fragmented Nuclei (%): 23%
  Population Healthy Nuclei (%): 65%
  Population Hoechst High Intensity Objects (%): 2%
  Population Membrane Permeable-Phenotype (%): 9%
  Population Mitotic Cells (%): 10%
  Population Normal (%): 97%
  Population Pyknosed Nuclei (%): 11%
  Population Tubulin-Different-Phenotype (%): 3%
  Total Cell Count: 182
